Assay results reported in article PMC7888481 (Journal of natural products, 2020).
“Also recorded” adds a separate entry of the source.

Key:
[1] = test system: Human FAAH; details: read-out: Human FAAH IC50; literature values ref 27; cited from earlier work
[2] = Pharmacokinetics after oral administration in rats; type: in vivo; details: rat, 100 mg/kg oral
In short: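 Male Sprague-Dawley rats, 8 weeks old, 250–300 g, n=4/group. Test compound given once at 100 mg/kg in 100% NEOBEE 1053 by oral gavage. Each sample added to 100 μL water with 0.1% EDTA, vortexed, stored at −80 °C, then processed and quantified by a previously reported method.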

[3] = test system: LPS-induced inflammatory pain; assay: LPS-induced inflammatory pain model; type: in vivo; details: rat, 100 mg/kg oral, LPS intraplantar, 6-h time-course, n=4/group
[4] = test system: CB1 receptor; details: cited from earlier work
[5] = target: T1, recombinant human sEH (Homo sapiens, UniProt P34913); assay: sEH inhibition assay; type: biochemical
T1 sequence (P34913 1-555): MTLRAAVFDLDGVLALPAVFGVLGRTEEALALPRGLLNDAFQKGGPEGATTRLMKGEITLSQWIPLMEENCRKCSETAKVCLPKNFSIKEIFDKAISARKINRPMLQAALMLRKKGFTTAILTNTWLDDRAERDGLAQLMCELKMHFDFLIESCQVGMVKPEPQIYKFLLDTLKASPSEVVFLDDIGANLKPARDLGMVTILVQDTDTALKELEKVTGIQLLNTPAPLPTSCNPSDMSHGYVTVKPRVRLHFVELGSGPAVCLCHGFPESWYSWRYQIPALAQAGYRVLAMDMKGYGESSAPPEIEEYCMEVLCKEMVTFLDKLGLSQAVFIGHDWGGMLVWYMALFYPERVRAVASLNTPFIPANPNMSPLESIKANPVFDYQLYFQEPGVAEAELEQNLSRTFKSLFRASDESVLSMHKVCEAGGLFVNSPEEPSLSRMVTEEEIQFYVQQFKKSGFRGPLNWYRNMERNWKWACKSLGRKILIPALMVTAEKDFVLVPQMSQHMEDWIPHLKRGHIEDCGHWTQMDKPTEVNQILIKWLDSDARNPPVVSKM
In short: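 Fluorescence assay on recombinant human sEH, test compound in serial dilution. Substrate MNPC at 5 μM final is hydrolysed to fluorescent 6-methoxynaphthaldehyde, read at λex 330 nm and λem 465 nm. IC50 determined in triplicate and the mean reported. Reference inhibitor t-TUCB run in parallel to validate the assay.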

| Structure (SMILES) | IC50 [1] [µM] | other results |
| --- | --- | --- |
| CCCCC/C=C\C/C=C\CCCCCCCC(=O)NCc1cccc(OC)c1 [Compound 11, N-(3-Methoxybenzyl)octadeca-9Z,12Z-dienamide] | 10.3 |  |
| CCCCC/C=C\C/C=C\CCCCCCCC(=O)NCc1ccccc1 [Compound 4, N-Benzyloctadeca-9Z,12Z-dienamide] | 10.8 | time at which concentration peaked in the blood [2]: ≤ 3 h; paw withdrawal thresholds (pain relief) relative to vehicle control ([3]; 100 mg/kg): significantly increased; also recorded: efficacious; binding to the CB1 receptor [4]: selectively bind |
| CCCCCCCCCCCCCCCCCC(=O)NCc1ccccc1 [Compound 2, N-Benzyloctadecanamide] | > 100 |  |
| CC/C=C\C/C=C\C/C=C\CCCCCCCC(=O)NCc1cccc(OC)c1 [Compound 12, N-(3-Methoxybenzyl)octadeca-9Z,12Z,15Z-trienamide] | 13.7 |  |
| CCCCCCCC/C=C\CCCCCCCC(=O)NCc1ccccc1 [Compound 3, N-Benzyloctadec-9Z-enamide] | 16.7 |  |
| CCCCCCCCCCCCCCCC(=O)NCc1ccccc1 [Compound 1, N-benzylpalmitamide] | > 100 |  |
| CCCCC/C=C\C/C=C\CCCCCCCC(=O)NCCc1ccccc1 [Compound 18, N-Phenethyloctadeca-9Z,12Z-dienamide] |  | IC50 [5]: 0.028 µM |
| CC/C=C\C/C=C\C/C=C\CCCCCCCC(=O)NCc1ccccc1 [Compound 5, N-Benzyloctadeca-9Z,12Z,15Z-trienamide] | 41.8 | paw withdrawal thresholds (pain relief) relative to vehicle control [3]: not significant |
| CCCCCCCC/C=C\CCCCCCCC(=O)NCc1cccc(OC)c1 [Compound 10, N-(3-Methoxybenzyl)octadec-9Z-enamide] | 11 |  |
